Measurements taken from ChEMBL document CHEMBL1126160, “Synthesis and structure-activity relationships of 7-diazabicycloalkylquinolones, including danofloxacin, a new quinolone antibacterial agent for veterinary medicine” (J Med Chem, 1992).
In brackets after ≈: the same amount, converted by molar mass.

How the values were obtained:
Pasteurella multocida [1] = test: In vivo protective dose was evaluated against Pasteurella multocida (59A006) in mouse(po); type: functional; conditions: read-out: PD50
Method in brief: (§1)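 Female CF-1 mice (15 g), groups of 10, challenged ip with 0.5 mL bacterial suspension (P. multocida 59A006 or E. coli 51A266 at 3.0 × 10^8 cfu/mL; S. choleraesuis 58B010 at 8.5 × 10^2 cfu/mL). Drug given sc or po at 30 min, 4 h and 24 h after challenge; survival recorded at 96 h; PD50 by probit analysis.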

[2] = In vitro antibacterial activity against Aerobically grown Pasteurella haemolytica (59B018); type: functional; conditions: Mannheimia haemolytica
Method in brief: (§2)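 Agar dilution MICs. Aerobic strains were tested on brain heart infusion agar and incubated aerobically at 37 °C for 18–20 h.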

Trueperella pyogenes = test: In vitro antibacterial activity against anaerobically grown Actinomyces pyogenes (14D002); type: functional
Method in brief: (§3)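 Agar dilution MICs. Anaerobic strains were tested on tryptose agar with 5% bovine blood and incubated 48 h at 39 °C in an anaerobe chamber under N2/CO2/H2 (80:10:10).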

Salmonella enterica [3] = test: In vitro antibacterial activity against aerobically grown Salmonella choleraesuis (58B015); type: functional
Mannheimia haemolytica [4] = test: Compound was evaluated for minimum effective dose against Pasteurella haemolytica, intramuscular dose administration; type: functional; conditions: im, read-out: MED
Method in brief: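 Calves acid-treated intratracheally with 0.6 mL 8% acetic acid at 24 h and 4 h before endotracheal challenge with 50 mL P. haemolytica B280PA (~5 × 10^8 cfu/mL). im dosing of 2.5% or 5% solution in sterile water, day 0 and day 1 (SID × 2). Clinical signs and temperature recorded days 0–5; lungs scored and cultured. MED = lowest dose giving significant (65%) reduction of lung pathology.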

[5] = tested on: Bordetella bronchiseptica; test: In vitro antibacterial activity against aerobically grown Bordetella bronchiseptica (73A009); type: functional; method in brief: as §2
Pasteurella multocida [6] = test: In vivo protective dose was evaluated against Pasteurella multocida (59A006) in mouse(sc); type: functional; conditions: read-out: PD50; method in brief: as §1
Escherichia coli [7] = test: In vivo protective dose was evaluated against Escherichia coli (51A266) in mouse(sc); type: functional; conditions: read-out: PD50; method in brief: as §1
[8] = In vitro evaluation for antibacterial activity against anaerobically grown Treponema hyodysenteriae (94A007); type: functional; conditions: Brachyspira hyodysenteriae
[9] = tested on: Actinobacillus pleuropneumoniae; test: In vitro antibacterial activity against anaerobically grown Actinobacillus pleuropneumoniae ([…]); type: functional; method in brief: as §3
Escherichia coli [10] = test: In vitro antibacterial activity against aerobically grown Escherichia coli (51A538); type: functional; method in brief: as §2
[11] = compound was evaluated for aqueous solubility at pH 7.2; type: physicochemical; conditions: buffer
Method in brief: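 Excess solid (~5 mg) shaken in 3 mL 0.05 M phosphate buffer pH 7.2 at 23 ± 1 °C in duplicate vials up to 3 days, pH readjusted to 7.2 after each sampling; filtered (0.45 nylon) samples analysed by HPLC.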

Pasteurella multocida [12] = test: In vitro antibacterial activity against aerobically grown Pasteurella multocida (59A006); type: functional; method in brief: as §2
Escherichia coli [13] = test: In vivo protective dose was evaluated against Escherichia coli (51A266) in mouse(po); type: functional; conditions: read-out: PD50; method in brief: as §1
Phocaeicola vulgatus = test: In vitro antibacterial activity against anaerobically grown Bacteroides vulgatus (78D029); type: functional; method in brief: as §3
Staphylococcus aureus = test: In vitro antibacterial activity against aerobically grown Staphylococcus aureus (54B004); type: functional; method in brief: as §2
[14] = tested on: Actinobacillus pleuropneumoniae; test: Compound was evaluated for minimum effective dose against Actinobacillus pleuropneumonia, peroral dose administration; type: functional; conditions: po, read-out: MED
Method in brief: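 Cross-bred swine, 8.5–12.5 kg; intranasal challenge with A. pleuropneumoniae strain B316HM, grown overnight on enriched BHI agar at 37 °C in 5–10% CO2 and standardized by OD to 10^9 cfu/mL, three 1-mL increments per nostril. Single treatment (SID × 1): im 1% or 2.5% solution in sterile water into ham within 1 h of challenge, or oral gavage of 0.5% solution in sterile water.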

Clostridium perfringens = test: microbe, parasite or virus in culture; type: functional
[15] = tested on: Actinobacillus pleuropneumoniae; test: Compound was evaluated for minimum effective dose against Actinobacillus pleuropneumonia, intramuscular dose administration; conditions: im, read-out: MED
Escherichia coli [16] = test: Escherichia coli DNA cleavage endpoint value which is the minimum amount required (in micro g/mL) to induce detectable cleavage of supercoiled pBR322 substrate to linear form (gyrase); type: functional; conditions: read-out: MIC
Method in brief: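 DNA gyrase A and B subunits were purified from E. coli overproducers. About 2 units of holoenzyme were incubated with pBR322 in Tris-HCl pH 7.5 containing MgCl2, spermidine, DTT, 0.2 mM ATP, BSA and tRNA. Drug was added as 2-fold serial dilutions, and reactions ran for 60 min at 25 °C. Reactions were stopped with SDS and proteinase K, then run on agarose and stained with ethidium. The endpoint was the lowest concentration giving detectable linear DNA.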

[17] = tested on: Actinobacillus pleuropneumoniae; test: Dose was evaluated for minimum effective dose actinobacillus pleuropneumonia, intramuscular dose administration; conditions: im, read-out: MED
Mannheimia haemolytica [18] = test: Dose was evaluated for minimum effective dose Pasteurella haemolytica, intramuscular dose administration; type: functional; conditions: im, read-out: MED
Method in brief: (§4)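 Calf and swine respiratory disease models. Calves received acetic acid intratracheally on the day before and on day 0, then an endotracheal challenge with P. haemolytica B280PA, about 5 × 10^8 cfu/mL. They were dosed im with a 2.5% or 5% solution in sterile water on days 0 and 1 (SID × 2). Pigs weighing 8.5–12.5 kg were challenged intranasally with A. pleuropneumoniae B316HM, 10^9 cfu/mL. They were dosed once within 1 h, either im (1% or 2.5% solution) or by gavage (0.5% solution). MED was the lowest dose giving significant reduction of lung pathology.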

Salmonella enterica [19] = test: In vivo protective dose was evaluated against Salmonella choleraesuis (58B010) in mouse(po); type: functional; conditions: read-out: PD50; method in brief: as §1
[20] = tested on: Actinobacillus pleuropneumoniae; test: Compound was evaluated for minimum effective dose Actinobacillus pleuropneumonia, peroral dose administration; type: functional; conditions: po, read-out: MED; method in brief: as §4
[21] = Compound was evaluated for aqueous solubility at pH 7.2; conditions: buffer

Row | Compound | ED50 (Pasteurella multocida [1]) [mg/kg] | MIC [2] [µg/mL] | MIC (Trueperella pyogenes) [µg/mL] | MIC (Salmonella enterica [3]) [µg/mL] | MIC [5] [µg/mL] | ED50 (Pasteurella multocida [6]) [mg/kg] | ED50 (Escherichia coli [7]) [mg/kg] | MIC [8] [µg/mL] | MIC [9] [µg/mL] | MIC (Escherichia coli [10]) [µg/mL] | MIC (Pasteurella multocida [12]) [µg/mL] | ED50 (Escherichia coli [13]) [mg/kg] | MIC (Phocaeicola vulgatus) [µg/mL] | MIC (Staphylococcus aureus) [µg/mL] | MIC (Clostridium perfringens) [µg/mL] | minimum concentration inducing gyrase-mediated DNA cleavage (Escherichia coli [16]) [µg/mL] | also measured
1 | CCn1cc(C(=O)O)c(=O)c2cc(F)c(N3CCN4CCC3CC4)cc21 [BINFLOXACIN] | 1.9 | 0.1 (≈ 0.278 µM) | 3.13 (≈ 8.71 µM) | 0.2 (≈ 0.556 µM) | 1.56 (≈ 4.34 µM) | 0.63 | 1.1 | 1.56 (≈ 4.34 µM) | 0.05 (≈ 0.139 µM) | 0.2 (≈ 0.556 µM) | 0.05 (≈ 0.139 µM) | 10.2 | > 3.13 | 0.39 (≈ 1.09 µM) | 0.1 (≈ 0.278 µM) | 1.56 | minimal effective dose (Mannheimia haemolytica [4]): 0.3 mg/kg; solubility [11]: 49 µg/mL (≈ 136 µM); minimal effective dose [14]: 2.5 mg/kg; minimal effective dose [15]: 0.3 mg/kg
2 | CN1C[C@@H]2C[C@H]1CN2c1cc2c(cc1F)c(=O)c(C(=O)O)cn2C1CC1 [DANOFLOXACIN] | 0.31 | 0.05 (≈ 0.14 µM) | > 3.13 | 0.05 (≈ 0.14 µM) | 0.78 (≈ 2.18 µM) | – | – | 0.39 (≈ 1.09 µM) | 0.05 (≈ 0.14 µM) | 0.05 (≈ 0.14 µM) | 0.01 (≈ 0.028 µM) | 0.4 | 3.13 (≈ 8.76 µM) | 0.39 (≈ 1.09 µM) | 0.2 (≈ 0.56 µM) | 0.78 | minimal effective dose [17]: 0.15 mg/kg; minimal effective dose (Mannheimia haemolytica [18]): 0.15 mg/kg; ED50 (Salmonella enterica [19]): 1.12 mg/kg; minimal effective dose [20]: 0.6 mg/kg
3 | CCn1cc(C(=O)O)c(=O)c2cc(F)c(N3CCNCC3)cc21 [NORFLOXACIN] | 0.63 | 0.05 (≈ 0.157 µM) | 12.5 (≈ 39.1 µM) | 0.1 (≈ 0.313 µM) | 6.25 (≈ 19.6 µM) | 5.54 | 0.46 | 6.25 (≈ 19.6 µM) | < 0.05 | 0.1 (≈ 0.313 µM) | 0.05 (≈ 0.157 µM) | 8.84 | 25 (≈ 78.3 µM) | 3.13 (≈ 9.8 µM) | 0.39 (≈ 1.22 µM) | 0.78 | solubility [21]: 350 µg/mL (≈ 1100 µM)
